Data set [1] has as its target hERG (KCNH2) (Homo sapiens, UniProt Q12809). Nature of the data set: Inhibition of human ERG expressed in CHO cells at 10 uM incubated for 5 mins by patch-clamp assay relative to control. Format: cell-based. To be noted: CHO cells expressing human ERG. A digest of the protocol:
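hERG-expressing CHO cells grown at 32 °C, recorded by population patch clamp after amphotericin B perforation; PBS with Ca/Mg outside, KCl/EGTA/HEPES pH 7.3 inside. Holding −80 mV, step to 40 mV 2 s, then −50 mV 2 s; peak tail current before and after 5 min compound exposure. Percent inhibition = 100 − post/pre × 100; mean ± SD, n = 4.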
Background: Patch clamp records ionic current or voltage across a cell membrane.

Data set [2] has as its target T1, Glucose-dependent insulinotropic receptor (Homo sapiens, UniProt Q8TDV5).
T1 sequence (Q8TDV5 whole entry): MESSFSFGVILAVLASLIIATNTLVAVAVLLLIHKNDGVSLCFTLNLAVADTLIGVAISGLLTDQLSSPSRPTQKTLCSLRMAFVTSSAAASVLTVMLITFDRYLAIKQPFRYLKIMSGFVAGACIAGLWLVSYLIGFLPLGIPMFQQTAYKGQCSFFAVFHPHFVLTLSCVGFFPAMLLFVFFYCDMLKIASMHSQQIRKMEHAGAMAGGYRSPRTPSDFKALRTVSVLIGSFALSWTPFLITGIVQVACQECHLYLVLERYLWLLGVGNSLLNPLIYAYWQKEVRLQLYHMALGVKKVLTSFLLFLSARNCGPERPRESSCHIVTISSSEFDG
Nature of the data set: Agonist activity at human GPR119 expressed in CHO cells co-expressing cyclic AMP response element incubated for 2 hrs by steady-glo luciferase assay. Format: cell-based. A digest of the protocol:
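CHO cells stably expressing human GPR119, seeded at 10,000 cells/well in MEM α with 500 µg/mL Geneticin overnight, then exposed to graded compound concentrations in MEM α/20 mmol/L HEPES/0.1% BSA for 2 h. cAMP-driven luciferase read with Steady-Glo. Response normalized between vehicle and a 10 µM reference agonist; EC50 as mean of n = 2.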

Data set [3] addresses T2, Glucose-dependent insulinotropic receptor (Mus musculus, UniProt Q7TQP3).
T2 sequence (Q7TQP3 whole entry): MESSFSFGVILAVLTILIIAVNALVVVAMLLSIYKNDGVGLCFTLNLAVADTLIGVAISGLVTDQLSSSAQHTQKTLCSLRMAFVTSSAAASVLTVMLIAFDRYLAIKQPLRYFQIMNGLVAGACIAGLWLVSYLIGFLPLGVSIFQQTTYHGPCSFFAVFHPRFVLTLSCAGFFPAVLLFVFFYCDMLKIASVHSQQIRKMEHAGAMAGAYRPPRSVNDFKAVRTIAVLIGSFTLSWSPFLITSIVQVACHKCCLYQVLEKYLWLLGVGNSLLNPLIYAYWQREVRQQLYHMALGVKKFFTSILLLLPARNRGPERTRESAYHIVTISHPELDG
Nature of the data set: Agonist activity at GPR119 in glucose-induced mouse L cells assessed as induction of GLP-1 secretion after 2 hrs by ELISA. A digest of the protocol: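 GLUTag cells (murine L cell line) seeded at 1 × 10^4 cells/well on poly-L-lysine, switched to low-glucose DMEM overnight, washed with HBSS, then exposed to compounds in KRBH buffer with 0.2% fatty acid free BSA and 10 mmol/L glucose for 2 h at 37 °C. Active GLP-1 in supernatant by ELISA; EC50 from n = 2.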
(In general: ELISA stands for enzyme-linked immunosorbent assay.)

Data set [4] can be described thus: Total clearance in rat at 0.1 mg/kg, iv by LC/MS/MS analysis. To be noted: in vivo. Format: ADME, organism-based. The method, boiled down: (§1)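 Cassette intravenous dosing at 0.1 mg/kg to non-fasted animals. Plasma taken from blood samples, deproteinized and centrifuged, and compound levels in supernatant quantified by LC/MS/MS.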
The subject of data set [5] is Rattus norvegicus. Nature of the data set: Antidiabetic activity in N-STZ 1.5 rat assessed as reduction in glucose level at 1 mg/kg, po pre-treated for 60 mins followed by 1.5 g/kg glucose treatment and measured up to 120 mins by OGTT. Type of data set: functional, organism-based. To be noted: time min <=180. The method, boiled down: (§2)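 Male N-STZ1.5 rats, 25–30 weeks old, fasted overnight, dosed orally with compound or 0.5% methylcellulose vehicle; 60 min later oral glucose load 1.5 g/kg. Tail-vein blood taken pre-dose, at 0, 10, 30, 60 and 120 min; plasma glucose by autoanalyzer, insulin by radioimmunoassay. AUC computed; mean ± SD, n = 6; one-tailed Williams' test.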

A short description of data set [6]: AUC in rat at 1 mg/kg, po by LC/MS/MS analysis. Type of data set: ADME, organism-based. Set-up: dose 1 mg/kg. To be noted: in vivo. The method, boiled down: (§3)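 Cassette dosing, given by mouth at 1 mg/kg in 0.5% methylcellulose aqueous solution, with intravenous arm at 0.1 mg/kg, to non-fasted animals. Blood collected after dosing, plasma deproteinized and centrifuged, compound measured by LC/MS/MS.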

Data set [7] deals with Rattus norvegicus. Nature of the data set: Antidiabetic activity in N-STZ 1.5 rat assessed as increase in plasma insulin level at 1 to 3 mg/kg, po pre-treated for 60 mins followed by 1.5 g/kg glucose treatment and measured up to 120 mins by radioimmunoassay. To be noted: dose 1-3 mg/kg, time min <=180. Format: functional, organism-based. A digest of the protocol:
as §2

Data set [8] relates to Rattus norvegicus. Briefly: Antidiabetic activity in po dosed N-STZ 1.5 rat assessed as reduction in glucose level pre-treated for 60 mins followed by 1.5 g/kg glucose treatment and measured up to 120 mins by OGTT. Format: functional, organism-based. To be noted: dose 1-3 mg/kg, time min <=180. The method, boiled down:
as §2

The nature of data set [9]: Partition coefficient, logD between 1-octanol and pH 7.4 aqueous buffer by chromatographic analysis. Type of data set: physicochemical. To be noted: 1-octanol/pH 7.4 aqueous buffer. The method, boiled down: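 LogD at pH 7.4, octanol/aqueous buffer partition, estimated by a chromatographic method adapted from a published procedure.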
A short description of data set [10]: Volume of distribution at steady state in rat at 0.1 mg/kg, iv by LC/MS/MS analysis. To be noted: in vivo, read-out: Vdss. Format: ADME, organism-based. A digest of the protocol: as §1
The nature of data set [11]: Intrinsic clearance in rat liver microsomes at 1 uM measured after 15 to 30 mins in presence of NADPH generating system by LC/MS/MS analysis. Format: ADME, Microsome. To be noted: time 15-30 min, read-out: CLH. The method, boiled down:
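Human or rat liver microsomes at 0.2 mg/mL protein in 50 mM potassium phosphate pH 7.4 with 1 µM compound; reaction started with NADPH-generating system (5 mM MgCl2, 5 mM glucose-6-phosphate, 0.5 mM β-NADP+, 1.5 units/mL G6PDH). Stopped with acetonitrile at 15 and 30 min, parent by LC/MS/MS; rate from concentration–time slope, expressed as µL/min/mg.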
On the technique in general: Microsomes from liver hold many membrane-bound enzymes, among them those of drug oxidation.

A short description of data set [12]: Oral bioavailability in rat at 1 mg/kg by LC/MS/MS analysis. To be noted: in vivo. Type of data set: ADME, organism-based. The method, boiled down:
as §3

Active and inactive are the calls of the source. No cut-off for these calls is given here.

Chain of hERG (KCNH2) (Q12809 whole entry): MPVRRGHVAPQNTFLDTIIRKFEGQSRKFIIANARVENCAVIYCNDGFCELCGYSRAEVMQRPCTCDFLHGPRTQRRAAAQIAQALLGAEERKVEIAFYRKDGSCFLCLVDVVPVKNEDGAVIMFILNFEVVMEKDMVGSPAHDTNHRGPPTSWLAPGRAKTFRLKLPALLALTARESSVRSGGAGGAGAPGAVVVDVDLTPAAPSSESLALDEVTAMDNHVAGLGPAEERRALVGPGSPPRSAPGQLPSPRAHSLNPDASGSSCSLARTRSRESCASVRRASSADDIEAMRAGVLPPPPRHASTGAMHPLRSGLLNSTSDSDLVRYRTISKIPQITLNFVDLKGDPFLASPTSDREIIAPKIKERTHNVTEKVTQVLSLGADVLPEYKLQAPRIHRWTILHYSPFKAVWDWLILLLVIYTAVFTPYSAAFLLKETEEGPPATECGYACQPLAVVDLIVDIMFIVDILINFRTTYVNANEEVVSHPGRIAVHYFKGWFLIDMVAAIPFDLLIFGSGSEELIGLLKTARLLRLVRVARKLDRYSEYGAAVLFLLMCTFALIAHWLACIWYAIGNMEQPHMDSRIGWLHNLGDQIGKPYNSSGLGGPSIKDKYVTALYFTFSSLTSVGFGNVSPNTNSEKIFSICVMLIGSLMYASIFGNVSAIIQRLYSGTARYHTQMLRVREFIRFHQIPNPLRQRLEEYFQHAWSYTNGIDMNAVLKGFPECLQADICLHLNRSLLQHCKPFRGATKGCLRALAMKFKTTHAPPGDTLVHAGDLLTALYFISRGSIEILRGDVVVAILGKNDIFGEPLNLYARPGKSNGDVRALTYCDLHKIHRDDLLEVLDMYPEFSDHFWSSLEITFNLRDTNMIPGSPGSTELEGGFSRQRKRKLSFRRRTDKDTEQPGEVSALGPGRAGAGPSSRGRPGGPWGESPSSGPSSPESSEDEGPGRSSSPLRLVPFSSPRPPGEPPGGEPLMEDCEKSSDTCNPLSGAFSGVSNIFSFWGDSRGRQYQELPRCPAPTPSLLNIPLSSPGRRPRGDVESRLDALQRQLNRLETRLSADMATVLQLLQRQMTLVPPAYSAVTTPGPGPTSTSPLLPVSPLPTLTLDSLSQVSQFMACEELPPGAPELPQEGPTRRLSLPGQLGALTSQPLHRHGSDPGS

Usually inhibition stands for the percentage by which the read-out fell short of the control. By EC50 is commonly meant the concentration that produces a half-maximal response. In general, clearance refers to a measure of how efficiently the substance is removed, as volume per time. A high value points to efficient removal. One may read the AUC as the area under the concentration-time curve, a measure of exposure. Read a high AUC as more exposure. A word on the logD: it is lipophilicity at a set pH, counting ionised and neutral species. As usually defined, the bioavailability is dose-corrected exposure relative to a reference, in per cent. Read a high bioavailability as good availability. In data set [1], `CC(C)c1noc(N2CCC(Oc3cc(N4CCc5cc(N6CCC[C@H](O)C6=O)ccc54)ncn3)CC2)n1` registered an inhibition at 5 min, 10 µM of 31%. In addition, the EC50 was 0.016 µM in data set [2] and 0.019 µM in data set [3]. In data set [4], this molecule gave a clearance of 2.47 mL/min/kg. For the same molecule, the result in [5] and in data set [7] was Active. Further, in data set [6], the area under the curve (AUC) was 1670 ng·h/mL. Moreover, the Activity entry in data set [8] is “Dose-dependent effect”. This molecule gave a logD in data set [9] of 3.3. Also, the Vd in data set [10] turned out to be 0.332 L/kg. Further, the microsomal CLint at 1 µM in data set [11] is 1 µL/min/mg. Further, the bioavailability in [12] was determined as 24%.
